ChEMBL document CHEMBL4513216, “Probing the Open Global Health Chemical Diversity Library for Multistage-Active Starting Points for Next-Generation Antimalarials” (ACS Infect Dis, 2020)

Assay: Toxicity liver stage against HepG2, at 10uM
Assay type: cell-based
Parameters: test concentration 10 uM, cell line HepG2-A16-CD81EGFP
Details: human, HepG2-A16-CD81EGFP cells; read-out: INHIBITION
How it was run: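 Uninfected HepG2-A16-CD81EGFP cells, 3 × 10^3 per well, 1536-well, plated on prespotted compound at 10 μM final, parasite-free screening media added to match infected plates; puromycin 10 μM positive, DMSO 0.5% negative; run in parallel with 48 h PbLuc assay at 37 °C, 5% CO2; viability by CellTiter-Glo luminescence, normalized to controls.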

| SMILES | cytotoxicity at 10 µM |
| --- | --- |
| CCc1ccc(CN(C)Cc2nc(COc3ccccc3)no2)nc1 | 6.58% |
| COc1c[nH]c(C(=O)Nc2nc(C(C)(C)C)cs2)cc1=O | -49.6% |
| NCCC(=O)NCC1(O)CCCN(c2ccnc3cccnc23)C1 (stereo unspecified) | 0.72% |
| COCCC(=O)N1C[C@@H](c2ccccc2F)[C@@]2(CCCC(=O)N2)C1 | 0.55% |
| CCn1cc(CN2CCc3nc(N4CCOCC4)nc(O)c3CC2)cn1 | -5.59% |
| CN(C)CC(C)(O)CNC(=O)Nc1sc2ccccc2c1Cl (stereo unspecified) | 11.5% |
| COC(=O)C(NC(=O)c1ccc(N(C)C)nc1)c1ccccc1 (stereo unspecified) | 4.15% |
| CCOCCCC(=O)N1CCCC1c1nc(-c2ccccc2F)c[nH]1 (stereo unspecified) | 12.5% |
| CCNC(=O)c1ccc(NC(=O)N(C)Cc2cc(C)on2)c(C)c1 | 6.2% |
| CC(C)NC(=O)c1ccc(NC(=O)NC(C)c2ccccn2)cc1 (stereo unspecified) | 9.44% |
| Cc1ccnc(NS(=O)(=O)c2cc(C(N)=O)n(C)c2)c1 | 0.814% |
| O=C(Cc1ccc(F)cc1)NS(=O)(=O)c1ccc(F)c(F)c1 | -9.07% |
| Cc1nc(CSCCC(=O)NCC(=O)NC(C)C)cs1 | -2.03% |
| CCCc1noc(CCC(=O)N2CCCC(n3ccnc3C)C2)n1 (stereo unspecified) | -4.39% |
| CCOCCC(=O)N1CCN(CC(C)O)CC1 (stereo unspecified) | 6.7% |
| Cc1nn(C)c(N(C)C)c1CNCc1ccc(N(C)C)nc1 | -1.24% |
| Cc1ccc(CNC(=O)NC2CCN(CC(F)F)CC2)cc1 | -6.25% |
| Cc1cc(CNC(=O)Nc2cccc(COCCOC(C)C)c2)no1 | 11% |
| O=C(CN1CCCC1CCCO)NCc1ccccn1 (stereo unspecified) | -5.6% |
| CC(C)(C)n1cc(NCc2cscn2)cn1 | -6.08% |
| Cc1ccc2cc(C(=O)N3CCCCC3c3nc[nH]n3)ccc2n1 (stereo unspecified) | -5.92% |
| CCC(Nc1cccc(Oc2ccc(C#N)cc2)c1)C(N)=O (stereo unspecified) | 38% |
| Cn1cc(Br)cc1C(=O)NCC(C)(O)c1ccsc1 (stereo unspecified) | -49% |

| SMILES | cytotoxicity at 10 µM |
| --- | --- |
| Cc1ccc(C(NCC(=O)N2CCNC(=O)C2)c2ccccc2)cc1 (stereo unspecified) | 2.1% |
| CCS(=O)(=O)NCCN(CCO)C1CCc2ccccc21 (stereo unspecified) | 14.4% |
| CC1CN(C)c2ccccc2N(C(=O)c2c[nH]c(C(C)C)n2)C1 (stereo unspecified) | 3.61% |
| Cc1ccc(C(CNCc2cccc3c2OCO3)N2CCOCC2)o1 (stereo unspecified) | -38.9% |
| CCN1C(=O)C2(CCCCC2)NC1c1cc(C#N)n(C)c1C (stereo unspecified) | 4.59% |
| c1csc(CCN2CCCC2c2noc(C3CC3)n2)c1 (stereo unspecified) | 9.15% |
| O=C(C1CC=CC1)N1CCCn2nnc(CNc3ncccn3)c2C1 | 6.97% |
| CCO[C@H]1CC[C@H]2[C@H]1OCCN2C(=O)CC1=CCCCC1 | 1.75% |
| O=c1ccc2c(n1CCN1CCCC1)CCN(c1ncccn1)CC2 | 8.33% |
| CCOC1COC2(CCN(S(=O)(=O)c3cccc(F)c3)CC2)C1 (stereo unspecified) | 5.15% |
| CC(C)c1noc(C(C)Nc2nccc(CCC(F)(F)F)n2)n1 (stereo unspecified) | 2.08% |
| COCCN(C/C=C/c1ccccc1)Cc1[nH]cnc1C | 10.3% |
| CNc1cncc(C2CCCN2C(=O)c2ccc3oc(=O)n(C)c3c2)n1 (stereo unspecified) | -1.57% |
| Cc1cc(C2CCCN(C(=O)CN3CCN(C)CC3)C2)n[nH]1 (stereo unspecified) | -4.18% |
| COc1ncccc1CNC(=O)NC1CCOc2ccccc21 (stereo unspecified) | -7% |
| COc1ccc(CNCc2ccnc(N3CCOCC3)c2)c(OC)c1 | -8.92% |
| CN(Cc1ccc2c(c1)OCCO2)C(=O)Cn1ccccc1=O | 1.2% |
| Cc1nc(CN2CCCN(C(=O)C(C)OCC3CC3)CC2)cs1 (stereo unspecified) | -3.87% |
| O=C1NCCN1C1CCN(CCc2cccs2)CC1 | -1.32% |
| O=C(NCCC(=O)N1CCCCCC1)c1c(O)cc(F)cc1F | -1.8% |
| CC(C)N(C)Cc1nnc2n1CCCN(c1ncccn1)C2 | 3.24% |
| Cn1ccnc1C(=O)N[C@@H]1CN(Cc2ccoc2)[C@@H]2CCCO[C@@H]21 | -99.9% |
| O=C1OCCN1CC(=O)N1C[C@@H]2CC[C@H]1CN(C(=O)c1cccnc1)C2 | 11.6% |
